Only some compounds are listed: those with a hit (about 27% of all), similar ones and a draw of the others.
CYP2C19 act: activators of human cytochrome P450 2C19; recombinant CYP2C19, luciferin-H EGE luminescence; hits give high values; 0 = fully inhibited enzyme, 1 = untreated enzyme; activation factor at 5 µM; 96,000 tested, under 10 active; AID 1025;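 active = activation factor of at least 2 at 5 µM in the primary screen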;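 note: 0 = wells with 2.5 mM tranylcypromine and 1 = vehicle-only wells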
Target sequence (P33261 whole entry, looked up): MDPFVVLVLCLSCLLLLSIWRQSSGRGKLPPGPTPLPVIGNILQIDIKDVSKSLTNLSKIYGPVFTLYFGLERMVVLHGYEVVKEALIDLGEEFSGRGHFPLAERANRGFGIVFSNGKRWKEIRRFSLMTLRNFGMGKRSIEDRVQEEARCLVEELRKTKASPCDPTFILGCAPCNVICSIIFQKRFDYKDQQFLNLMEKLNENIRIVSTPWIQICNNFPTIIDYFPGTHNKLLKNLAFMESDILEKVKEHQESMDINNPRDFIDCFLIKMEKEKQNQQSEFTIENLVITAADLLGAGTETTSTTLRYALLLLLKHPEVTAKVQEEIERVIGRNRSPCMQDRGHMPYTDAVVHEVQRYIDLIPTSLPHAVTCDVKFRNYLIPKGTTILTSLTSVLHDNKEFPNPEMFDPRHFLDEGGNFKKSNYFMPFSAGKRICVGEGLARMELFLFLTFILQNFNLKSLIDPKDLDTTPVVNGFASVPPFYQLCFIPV
CYP2C9 inhib: human CYP2C9 inhibition | P11712 | CYP2C9 Supersomes, luciferin-H conversion, luminescence | inhibition, % at 5 µM | 96,000 compounds, 20% hits;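 active = blocking of liver enzyme CYP2C9 beyond about 50% at 5 µM, limit read from the data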
CYP2C19 inh: blocks human cytochrome P450 2C19; CYP2C19 Supersomes, luciferin-H EGE luminescence, 30 min; 96,000 compounds, 21% hits; inhibition, % at 5 µM; P33261;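 active = CYP2C19 inhibition above a set limit at 5 µM in the primary screen, cut at about 50% in these data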;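 note: plate controls were negative control wells for no effect and 2.5 mM tranylcypromine positive control for full effect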
CYP2C9 act: activators of human CYP2C9. P11712. recombinant CYP2C9, luciferin-H conversion, luminescence; hits give high values; factor 1 = untreated enzyme, 0 = blocked. activation factor at 5 µM. 96,000 compounds, 1.4% hits. AID 1024;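 active = activation factor of 2 or more for CYP2C9 at a 5 µM dose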;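 note: 0 = sulfaphenazole-blocked wells and 1 = vehicle-only wells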
Cav3 T inh: human Cav3.2 channel inhibition, primary screen | Cav3.2-expressing cells, Fluo-4 calcium fluorescence FDSS; hits give low values | 100,000 compounds, 4% hits | O95180 | B-score at 10 µM;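 active = single-dose well whose peak fluorescence ratio is a statistical outlier from its plate by either plate-standardised score or position-corrected B-score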
Rev-RRE block: inhibitors of HIV-1 Rev-RRE RNA interaction | inhibition, % at 8 µM | AID 704 | Rev peptide-RRE RNA binding, FRET | 97,000 compounds, 0.79% hits;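 active = inhibition above the screen-wide mean plus 3 SD, cut at about 35% in these data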;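 note: 0% = median DMSO wells and 100% = median Neomycin B control wells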
Target sequence (P05866 whole entry, looked up): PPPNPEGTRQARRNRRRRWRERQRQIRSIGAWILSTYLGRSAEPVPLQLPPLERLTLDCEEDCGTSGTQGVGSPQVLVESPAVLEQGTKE
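Assay system: labelled RRE RNA duplex and labelled Rev peptide / Medium: HEPES pH 7.5 salt buffer with EDTA / Reagent: labelled Rev peptide / Schedule: 5 + 15 min at 25 °C / Signal: FRET, excitation 480 nm, emission 540 nm donor and 671 nm acceptor / Benchmarks: DMSO and neomycin B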
An asterisk follows results filed as active.

Screening Cc1ccc(-c2cc3nn(-c4ccccc4)c(N)c3c(=O)o2)cc1 returned CYP2C19 act 0.9, CYP2C9 inhib 16, CYP2C19 inh 12, CYP2C9 act 0.8, Cav3 T inh 0.88 and Rev-RRE block 10.
For CSc1ccccc1N=Cc1nc(-c2ccccc2)oc1O the results were CYP2C19 act 0.3, CYP2C9 inhib 7, CYP2C19 inh 68*, CYP2C9 act 0.9, Cav3 T inh -1.2 and Rev-RRE block 1.
CCOC(=O)CC(=O)CSc1nc2c(sc(=S)n2-c2ccccc2)c(=O)[nH]1 was read as CYP2C19 act 1, CYP2C9 inhib 66*, CYP2C19 inh 4, CYP2C9 act 0.3, Cav3 T inh -2.7 and Rev-RRE block -2.
Screening O=C(O)c1ccccc1S(=O)(=O)NCC(O)COc1ccc(Br)cc1 (configuration not stated) returned CYP2C19 act 0.9, CYP2C9 inhib 26, CYP2C19 inh 12, CYP2C9 act 0.7, Cav3 T inh 0.37 and Rev-RRE block 3.
`O=C(CN1CCOCCOCCOCC1)Nc1ccccc1` gave CYP2C19 act 1, CYP2C9 inhib -14, CYP2C19 inh -1, CYP2C9 act 1.1, Cav3 T inh 0.12 and Rev-RRE block 5.
Screening CC(OC(=O)CN(C)S(=O)(=O)c1ccc(Cl)cc1)C(=O)Nc1cccc(Cl)c1 (configuration not stated) returned CYP2C19 act 0.6, CYP2C9 inhib 20, CYP2C19 inh 37, CYP2C9 act 0.8, Cav3 T inh -6.6* and Rev-RRE block 20.
Screening CCN1C=CC(=C2C(=O)c3ccccc3C2=O)C=C1 returned CYP2C19 act 0.5, CYP2C9 inhib 34, CYP2C19 inh 49, CYP2C9 act 0.7, Cav3 T inh -0.03 and Rev-RRE block 11.
`Cc1c(Cl)cccc1NC(=S)NCCC(C)C` gave CYP2C19 act 0.6, CYP2C9 inhib 30, CYP2C19 inh 44, CYP2C9 act 0.7, Cav3 T inh -1.2 and Rev-RRE block -4.
Screening Cc1ccc(C)c(S(=O)(=O)NC(CC(C)C)C(=O)O)c1 (configuration not stated) returned CYP2C19 act 0.9, CYP2C9 inhib 11, CYP2C19 inh 8, CYP2C9 act 0.9 and Rev-RRE block 8.
`C=CCN(CC=C)c1cnn(-c2nc3ccccc3[nH]2)c(=O)c1Cl` gave CYP2C19 act 0.4, CYP2C9 inhib 54*, CYP2C19 inh 56*, CYP2C9 act 0.5, Cav3 T inh 0.81 and Rev-RRE block 1.
For CCOC(=O)c1[nH]c2ccc(OC)cc2c1NC(=O)OC the results were CYP2C19 act 1, CYP2C9 inhib -7, CYP2C19 inh 0, CYP2C9 act 1.1, Cav3 T inh 0.52 and Rev-RRE block 6.
Screening O=C(Cc1cccs1)N(Cc1ccco1)C1(C(=O)NC2CCCC2)CCCCC1 returned CYP2C19 act 0.6, CYP2C9 inhib 60*, CYP2C19 inh 45, CYP2C9 act 0.4 and Cav3 T inh -5.2*.
Screening O=C(NC1CCCCC1)N1CCC(n2cnc3ccccc32)CC1 returned CYP2C19 act 1.1, CYP2C9 inhib -17, CYP2C19 inh -8, CYP2C9 act 1.2, Cav3 T inh -0.31 and Rev-RRE block 7.
Screening OCCN(CCO)c1ncnc2c1sc1nc(N3CCOCC3)c3c(c12)CCCC3 returned CYP2C19 act 0.2, CYP2C9 inhib 89*, CYP2C19 inh 81*, CYP2C9 act 0.1, Cav3 T inh 0.71 and Rev-RRE block 2.
For CC1Cc2ccccc2N1S(=O)(=O)c1cccc(C(=O)NC2CC2)c1 (configuration not stated) the results were CYP2C19 act 0.6, CYP2C9 inhib -70, CYP2C19 inh 36, CYP2C9 act 1.7 and Cav3 T inh 1.3.
For CC[C@H](C)/C=C(C)/C=C/C(=O)Cc1cc(O)c(C)c(O)c1C=O the results were Cav3 T inh -3.6*.
O=C(NCc1nc(-c2ccccc2)no1)c1cccs1 was read as CYP2C19 act 0.4, CYP2C9 inhib 33, CYP2C19 inh 56*, CYP2C9 act 0.7, Cav3 T inh 0.43 and Rev-RRE block 9.
O=C(NCc1ccccc1)C12CN(Cc3ccccc3)CC1C(c1cccc([N+](=O)[O-])c1)=NO2 (configuration not stated) was read as CYP2C19 act 0.3, CYP2C9 inhib 38, CYP2C19 inh 74*, CYP2C9 act 0.6, Cav3 T inh -3.4* and Rev-RRE block 8.
COc1ccc(CNc2nc3nc4c(c(=O)n3[nH]2)CCC4)cc1 was read as CYP2C19 act 1, CYP2C9 inhib 17, CYP2C19 inh -1, CYP2C9 act 0.8, Cav3 T inh 0.88 and Rev-RRE block 4.
`COc1ccc(C)cc1-n1nnnc1SCc1cn2ccsc2n1` gave CYP2C19 act 0.1, CYP2C9 inhib 40, CYP2C19 inh 87*, CYP2C9 act 0.6, Cav3 T inh -0.79 and Rev-RRE block 2.
`CCOC(=O)C1CCN(Cc2ccccc2C)CC1` gave CYP2C19 act 0.2, CYP2C9 inhib 13, CYP2C19 inh 77*, CYP2C9 act 0.9, Cav3 T inh 0.96 and Rev-RRE block 4.
For CCCn1nnnc1SCC(=O)N1CCCc2ccccc21 the results were CYP2C19 act 0.2, CYP2C9 inhib 19, CYP2C19 inh 83*, CYP2C9 act 0.8, Cav3 T inh -0.15 and Rev-RRE block 0.
CCCc1cc(C(=O)Nc2cc(Br)ccc2O)no1 was read as CYP2C19 act 1.2, CYP2C9 inhib 31, CYP2C19 inh -20, CYP2C9 act 0.7 and Cav3 T inh -1.7.
For COc1ccc(C2=NOC(C)(c3nnc(-c4ccncc4)o3)C2)cc1 (configuration not stated) the results were Cav3 T inh 0.61.
For C[C@@H]1CC=C[C@H]2[C@H]1C(=O)N(Cc1ccccc1)[C@H]2c1cccc([N+](=O)[O-])c1 the results were Cav3 T inh -0.57.
Screening Cc1cc2sc(C(=O)O)c(C)c2s1 returned Cav3 T inh -0.042 and Rev-RRE block 9.
`O=C(Nc1nnc(-c2ccncc2)s1)C1CCCO1` (configuration not stated) gave CYP2C19 act 0.2, CYP2C9 inhib 49, CYP2C19 inh 78*, CYP2C9 act 0.5, Cav3 T inh -0.014 and Rev-RRE block 0.
Screening CCCCn1nnnc1SCC(=O)Nc1ccc(C)cc1 returned CYP2C19 act 0.3, CYP2C9 inhib 36, CYP2C19 inh 71*, CYP2C9 act 0.6, Cav3 T inh 0.084 and Rev-RRE block 1.

Screens from PubChem.
